{"source": "paper PMC5384874", "about": "(Medicinal chemistry (Shariqah (United Arab Emirates)), 2017)", "type_in_all_cases": "cell-based, human", "key": {"A549": {"test_system": "A549", "assay": "Cytotoxicity assay, CCK-8 method, A549", "conditions": "read-out: IC50, cytotoxicity against A549; A549, CCK-8, 24 h incubation", "method_in_brief": "(§1)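 Cells grown in RPMI with 10% fetal bovine serum, penicillin (100 U/mL) and streptomycin (50 μg/mL), seeded in 96-well plates at […]. Test compound added at increasing concentrations; untreated cells as control. Incubated 24 h at 37 °C, 5% CO2, humidified. CCK-8 added, 2 h at 37 °C, read with europium detection protocol. IC50 versus DMSO-treated wells by logit method, at least three independent tests.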"}, "MCF-7": {"test_system": "MCF-7", "assay": "Cytotoxicity assay, CCK-8 method, MCF-7", "conditions": "read-out: IC50, cytotoxicity against MCF-7; MCF-7, CCK-8, 24 h incubation", "method_in_brief": "as §1"}, "HeLa": {"test_system": "HeLa", "assay": "Cytotoxicity assay, CCK-8 method, HeLa", "conditions": "read-out: IC50, cytotoxicity against HeLa, CCK-8, 24 h incubation", "method_in_brief": "as §1"}}, "data": [{"substance": "phylactones F/G [5/6]", "values": [{"measurement": "IC50", "setting": "A549", "value": 7.8, "unit": "µM"}, {"measurement": "IC50", "setting": "MCF-7", "value": 5.2, "unit": "µM"}, {"measurement": "IC50", "setting": "HeLa", "value": 9.6, "unit": "µM"}]}]}
